Results published in ChEMBL document CHEMBL2331494, “First synthesis and biological evaluation of indeno[2,1-e]pyrazolo[3,4-b]pyrazin-5-one and related derivatives” (2013).
In brackets after ≈: the same amount, converted by molar mass.

Key:
Type in all cases: functional
Geotrichum candidum = test: Antifungal activity against Geotrichum candidum AUMC 226 assessed as diameter of growth inhibition zone at 20 mg/ml at 28 degC after 7 days; conditions: AUMC 226, 168 h, read-out: DIZ
In short: (§1)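 Inocula: each fungus grown 7 days in Sabouraud's dextrose broth (30 ml per flask). Plates were 10 cm Petri dishes with 1 ml microbial suspension and 15 ml Sabouraud's dextrose agar each. Compound solutions were applied and the diameter of the growth inhibition zone was recorded.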

Micrococcus luteus = test: Antibacterial activity against Micrococcus luteus AUMC B-112 assessed as diameter of growth inhibition zone at 20 mg/ml at 28 degC after 48 hrs; conditions: AUMC B-112, 48 h, read-out: DIZ
In short: (§2)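 Inocula: each bacterial strain grown 48 h in nutrient broth (30 ml per flask). For the assay, 1 ml microbial suspension and 15 ml nutrient agar were poured into each 10 cm Petri plate, compound solutions were applied, and the diameter of the inhibition zone was read.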

Fusarium oxysporum = test: Antifungal activity against Fusarium oxysporum AUMC 5119 assessed as diameter of growth inhibition zone at 20 mg/ml at 28 degC after 7 days; conditions: AUMC 5119, 168 h, read-out: DIZ; in short: as §1
Bacillus cereus = test: Antibacterial activity against Bacillus cereus AUMC B-52 assessed as diameter of growth inhibition zone at 20 mg/ml at 28 degC after 48 hrs; conditions: AUMC B-52, 48 h, read-out: DIZ; in short: as §2
Serratia marcescens = test: Antibacterial activity against Serratia marcescens AUMC B-55 assessed as diameter of growth inhibition zone at 20 mg/ml at 28 degC after 48 hrs; conditions: AUMC B-55, 48 h, read-out: DIZ; in short: as §2
Aspergillus flavus [1] = test: Antifungal activity against Aspergillus flavus AUMC 1276 assessed as diameter of growth inhibition zone at 20 mg/ml at 28 degC after 7 days; conditions: AUMC 1276, 168 h, read-out: DIZ; in short: as §1
Trichophyton rubrum [2] = test: Antifungal activity against Trichophyton rubrum AUMC 1804 assessed as diameter of growth inhibition zone at 20 mg/ml at 28 degC after 7 days; conditions: AUMC 1804, 168 h, read-out: DIZ; in short: as §1
Candida albicans = test: Antifungal activity against Candida albicans AUMC 418 assessed as diameter of growth inhibition zone at 20 mg/ml at 28 degC after 7 days; conditions: AUMC 418, 168 h, read-out: DIZ; in short: as §1
Aspergillus flavus [3] = test: Antifungal activity against Aspergillus flavus AUMC 3214 assessed as growth inhibition at 28 degC after 7 days; conditions: for MIC: Aspergillus flavus, AUMC 3214, 168 h
Staphylococcus aureus = test: Antibacterial activity against Staphylococcus aureus AUMC B-54 assessed as diameter of growth inhibition zone at 20 mg/ml at 28 degC after 48 hrs; conditions: AUMC B-54, 48 h, read-out: DIZ; in short: as §2
Trichophyton rubrum [4] = test: Antifungal activity against Trichophyton rubrum AUMC 1804 assessed as growth inhibition at 28 degC after 7 days; conditions: for MIC: Trichophyton rubrum, AUMC 1804, 168 h
Pseudomonas aeruginosa = test: Antibacterial activity against Pseudomonas aeruginosa AUMC B-73 g assessed as diameter of growth inhibition zone at 20 mg/ml at 28 degC after 48 hrs; conditions: read-out: DIZ; in short: as §2
[5] = test system: Scopulariopsis brevicaulis; test: Antifungal activity against Scopulariopsis brevicaulis AUMC 729 assessed as diameter of growth inhibition zone at 20 mg/ml at 28 degC after 7 days; conditions: AUMC 729, 168 h, read-out: DIZ; in short: as §1
Escherichia coli = test: Antibacterial activity against Escherichia coli AUMC B-53 assessed as diameter of growth inhibition zone at 20 mg/ml at 28 degC after 48 hrs; conditions: AUMC B-53, 48 h, read-out: DIZ; in short: as §2

SMILES | zone of inhibition at 20000 µg/mL (Geotrichum candidum) [mm] | zone of inhibition at 20000 µg/mL (Micrococcus luteus) [mm] | zone of inhibition at 20000 µg/mL (Fusarium oxysporum) [mm] | zone of inhibition at 20000 µg/mL (Bacillus cereus) [mm] | zone of inhibition at 20000 µg/mL (Serratia marcescens) [mm] | zone of inhibition at 20000 µg/mL (Aspergillus flavus [1]) [mm] | zone of inhibition at 20000 µg/mL (Trichophyton rubrum [2]) [mm] | zone of inhibition at 20000 µg/mL (Candida albicans) [mm] | diameter of the inhibition zone (DIZ) (Aspergillus flavus [3]) [mm] | MIC (Aspergillus flavus [3]) [µg/mL] | zone of inhibition at 20000 µg/mL (Staphylococcus aureus) [mm] | diameter of the inhibition zone (DIZ) (Trichophyton rubrum [4]) [mm] | MIC (Trichophyton rubrum [4]) [µg/mL] | zone of inhibition at 20000 µg/mL (Pseudomonas aeruginosa) [mm] | zone of inhibition at 20000 µg/mL [5] [mm] | zone of inhibition at 20000 µg/mL (Escherichia coli) [mm]
Cc1nn(-c2ccccc2)c2nc3c(nc12)/C(=N/N=c1/[nH]c(-c2ccccc2)cs1)c1ccccc1-3 | 10 | 0 | 0 | 0 | 0 | 16 | 30 | 0 | 12 | 2500 (≈ 5150 µM) | 10 | 14 | 300 (≈ 618 µM) | 0 | 0 | 8
Cc1nn(-c2ccccc2)c2nc3c(nc12)/C(=N\NC(N)=S)c1ccccc1-3 | 17 | 0 | 0 | 0 | 0 | 16 | 30 | 0 | 14 | 2500 (≈ 6490 µM) | 8 | 14 | 300 (≈ 778 µM) | 0 | 0 | 0
Clc1ccccc1C(c1ccccc1)(c1ccccc1)n1ccnc1 [CLOTRIMAZOLE] | 26 | – | 20 | – | – | 44 | 36 | 24 | 15 | 150 (≈ 435 µM) | – | 35 | 80 (≈ 232 µM) | – | 28 | –
CCOC(=O)C1S/C(=N\N=C2/c3ccccc3-c3nc4c(nc32)c(C)nn4-c2ccccc2)NC1=O (configuration not stated) | 10 | 0 | 0 | 0 | 0 | 13 | 30 | 0 | 10 | 2500 (≈ 5020 µM) | 8 | 16 | 300 (≈ 603 µM) | 8 | 0 | 8
Cc1nn(-c2ccccc2)c2nc3c(nc12)C(=O)c1ccccc1-3 | 0 | 0 | 0 | 0 | 0 | 0 | 0 | 0 | – | – | 8 | – | – | 0 | 0 | 10
Cc1nn(-c2ccccc2)c2nc3c(nc12)/C(=N/N)c1ccccc1-3 | 0 | 0 | 0 | 0 | 0 | 0 | 0 | 0 | – | – | 8 | – | – | 0 | 0 | 8
